# Experimental data: ChEMBL document CHEMBL1132544, “Synthesis and biological evaluation of novel prodrugs of anthracyclines for selective activation by the tumor-associated protease plasmin” (1999)
# Key:
# Assay type in all cases: functional
# WiDr = experiment: Cytotoxicity against WIDR tumor cell line; settings: Homo sapiens, read-out: ID50 (the source's name)
# Procedure, shortened: (§1)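 Seven human tumour lines, continuous exposure to (pro)drug for 5 days, antiproliferative effect read by microculture sulforhodamine B (SRB) assay. ID50 = concentration giving 50% inhibition of cell growth relative to untreated control cultures, in ng/mL.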
# NCI-H226 = experiment: Cytotoxicity against H 226 tumor cell line; settings: Homo sapiens, read-out: ID50 (the source's name); procedure, shortened: as §1
# MCF7 = experiment: Cytotoxicity against MCF-7 tumor cell line; settings: Homo sapiens, read-out: ID50 (the source's name); procedure, shortened: as §1
# A498 = experiment: Cytotoxicity against A 498 tumor cell line; settings: Homo sapiens, read-out: ID50 (the source's name); procedure, shortened: as §1
# [1] = Cytotoxicity against M19 tumor cell line; settings: Homo sapiens; read-out: ID50 (the source's name); procedure, shortened: as §1
# EVSA-T = experiment: Cytotoxicity against EVSA-T tumor cell line; settings: Homo sapiens, read-out: ID50 (the source's name); procedure, shortened: as §1
# IGROV-1 = experiment: Cytotoxicity against IGROV tumor cell line; settings: Homo sapiens, read-out: ID50 (the source's name); procedure, shortened: as §1
smiles,measurement,setting,value
COc1cccc2c1C(=O)c1c(O)c3c(c(O)c1C2=O)C[C@@](O)(C(=O)CO)C[C@@H]3OC1CC(NC(=O)OCc2ccc(NC(=O)[C@H](CCCCN)NC(=O)[C@H](Cc3ccccc3)NC(=O)[C@@H](C)N)cc2)C(O)C(C)O1.Cl.Cl (stereo partly drawn),IC50,WiDr,0.413 µg/mL
same,IC50,NCI-H226,0.896 µg/mL
same,IC50,MCF7,0.176 µg/mL
same,IC50,A498,0.473 µg/mL
same,IC50,[1],0.437 µg/mL
same,IC50,EVSA-T,0.141 µg/mL
same,IC50,IGROV-1,0.59 µg/mL
COc1cccc2c1C(=O)c1c(O)c3c(c(O)c1C2=O)C[C@@](O)(C(=O)CO)C[C@@H]3O[C@H]1C[C@H](N)[C@H](O)[C@H](C)O1 [DOXORUBICIN],IC50,WiDr,0.011 µg/mL
same,IC50,NCI-H226,0.199 µg/mL
same,IC50,MCF7,0.01 µg/mL
same,IC50,A498,0.09 µg/mL
same,IC50,[1],0.016 µg/mL
same,IC50,EVSA-T,0.008 µg/mL
same,IC50,IGROV-1,0.06 µg/mL
COc1cccc2c1C(=O)c1c(O)c3c(c(O)c1C2=O)C[C@@](O)(C(C)=O)C[C@@H]3OC1CC(NC(=O)OCc2ccc(NC(=O)[C@H](CCCCN)NC(=O)[C@H](Cc3ccccc3)NC(=O)[C@@H](C)N)cc2)C(O)C(C)O1.Cl.Cl (stereo partly drawn),IC50,WiDr,2.15 µg/mL
same,IC50,NCI-H226,1.7 µg/mL
same,IC50,MCF7,1.21 µg/mL
same,IC50,A498,1.16 µg/mL
same,IC50,[1],1.58 µg/mL
same,IC50,EVSA-T,1.2 µg/mL
same,IC50,IGROV-1,0.225 µg/mL
COc1cccc2c1C(=O)c1c(O)c3c(c(O)c1C2=O)C[C@@](O)(C(C)=O)C[C@@H]3O[C@H]1C[C@H](N)[C@H](O)[C@H](C)O1 [DAUNORUBICIN],IC50,WiDr,0.038 µg/mL
same,IC50,NCI-H226,0.243 µg/mL
same,IC50,MCF7,0.329 µg/mL
same,IC50,A498,0.487 µg/mL
same,IC50,[1],0.309 µg/mL
same,IC50,EVSA-T,0.048 µg/mL
same,IC50,IGROV-1,0.113 µg/mL
